According to ChEMBL document CHEMBL3769305, “Glucose-functionalized amino-OPEs as biocompatible photosensitizers in PDT” (Eur J Med Chem, 2016):
Active and inactive are the calls of the source. The rule behind the calls is not given here.

How the values were obtained:
[1] = Dark toxicity against human HaCaT cells assessed as cell survival at 10 uM incubated for 6 hrs measured after 24 hrs by MTT assay; assay type: cell-based; settings: read-out: Survival
How it was run: (§1)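 Cells (HaCaT and HeLa in DMEM, HEp-2 in RPMI, each with 10% FBS, at 37 °C and 5% CO2) were treated at 60–70% confluence. The compound was added from a 10^-3 M DMSO stock in medium with 1% FBS (final DMSO <0.5%) at 3·10^-6 to 2.5·10^-5 M and kept in the dark (6 h per table footnote, 18 h per methods). After 24 h, MTT at 50 µg/mL for 4 h, read at 542 nm as % of control OD.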

[2] = tested on: HeLa; test: Phototoxicity against human HeLa cells assessed as cell lethality at 3 to 250 uM incubated for 6 hrs followed by UV irradiation at 1 J/cm'2 measured after 24 hrs by MTT assay; assay type: functional
How it was run: (§2)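 Cultures at 60–70% confluence were loaded with the photosensitizer for 6 h in medium with 1% FBS and <0.5% DMSO. Medium was then replaced and cells were irradiated with UVA (300–400 nm, 15.9 W/m² at 10 cm), then washed and kept in complete medium for 24 h. Survival was read by MTT (50 µg/mL, 4 h, 542 nm) as % of untreated control OD.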

[3] = Phototoxicity against human Hep2 cells assessed as cell lethality at 3 to 250 uM incubated for 6 hrs followed by UV irradiation at 2 J/cm'2 measured after 24 hrs by MTT assay; assay type: functional, HEp-2; how it was run: as §2
[4] = Dark toxicity against human Hep2 cells assessed as cell survival at 10 uM incubated for 6 hrs measured after 24 hrs by MTT assay; assay type: cell-based, HEp-2; settings: read-out: Survival; how it was run: as §1
[5] = Drug uptake in human Hep2 cells at 1 uM after 6 hrs by fluorescence microscopy; assay type: ADME, cell-based; settings: hep-2, 6 h
How it was run: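 Cells on glass coverslips at 60–70% confluence were exposed to 1×10^-6 M compound in medium with 1% FBS (DMSO <0.5%) for 6 h at 37 °C. After two PBS washes they were imaged live under UV excitation (365 nm), with blue excitation (460–490 nm) also used. Untreated cells served as autofluorescence controls.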

[6] = tested on: HEp-2; test: Induction of cell morphological changes in human Hep2 cells assessed as cellular stretching at 3 to 5 uM after 24 hrs by Hoechst 33258 staining-based phase contrast microscopy in presence of UVA light; assay type: functional
[7] = tested on: HeLa; test: Induction of cell morphological changes in human HeLa cells assessed as cell detachment from substrate at 3 to 5 uM after 24 hrs by Hoechst 33258 staining-based phase contrast microscopy in presence of UVA light; assay type: functional
[8] = tested on: HEp-2; test: Induction of cell morphological changes in human Hep2 cells assessed as cytoplasmic retraction at 3 to 5 uM after 24 hrs by Hoechst 33258 staining-based phase contrast microscopy in presence of UVA light; assay type: functional
[9] = Induction of microtubule disruption in human HeLa cells assessed as abnormality in chromosome distribution at LD50 after 24 hrs by immunofluorescence assay in presence of UVA light; assay type: cell-based
[10] = tested on: HaCaT; test: Induction of apoptosis in human HaCaT cells at LD50 after 24 hrs by acridine orange/ethidium bromide staining-based assay in presence of 0.25 to 0.5 J/cm'2 UVA light; assay type: cell-based
[11] = tested on: HeLa; test: Induction of cell morphological changes in human HeLa cells assessed as cellular stretching at 3 to 5 uM after 24 hrs by Hoechst 33258 staining-based phase contrast microscopy in presence of UVA light; assay type: functional
[12] = tested on: HaCaT; test: Induction of necrotic morphological changes in human HaCaT cells at LD50 after 24 hrs by Hoechst 33258 staining-based fluorescence microscopy in presence of UVA light; assay type: cell-based
[13] = Dark toxicity against human HaCaT cells assessed as cell survival at 3 uM incubated for 6 hrs measured after 24 hrs by MTT assay; assay type: cell-based; settings: read-out: Survival; how it was run: as §1
[14] = Phototoxicity against human HaCaT cells incubated for 6 hrs followed by UV irradiation at 0.25 J/cm'2 measured after 24 hrs by MTT assay; assay type: cell-based; settings: read-out: LD50; how it was run: as §2
[15] = tested on: HaCaT; test: Phototoxicity against human HaCaT cells assessed as cell lethality at 3 to 250 uM incubated for 6 hrs followed by UV irradiation at 1 J/cm'2 measured after 24 hrs by MTT assay; assay type: cell-based; how it was run: as §2
[16] = tested on: HeLa; test: Induction of cell morphological changes in human HeLa cells assessed as cytoplasmic retraction at 3 to 5 uM after 24 hrs by Hoechst 33258 staining-based phase contrast microscopy in presence of UVA light; assay type: functional
[17] = tested on: HeLa; test: Induction of apoptotic morphological changes in human HeLa cells at LD50 after 24 hrs by Hoechst 33258 staining-based fluorescence microscopy in presence of UVA light; assay type: functional, cell-based
[18] = tested on: HeLa; test: Induction of apoptosis in human HeLa cells at LD50 after 24 hrs by acridine orange/ethidium bromide staining-based assay in presence of 0.25 to 0.5 J/cm'2 UVA light; assay type: functional, cell-based
[19] = tested on: HEp-2; test: Phototoxicity against human Hep2 cells assessed as appearance of rounded cells at LD50 after 24 hrs by acridine orange/ethidium bromide staining-based assay in presence of 0.25 to 0.5 J/cm'2 UVA light; assay type: functional, cell-based
How it was run: (§3)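 Cells (HaCaT, HeLa in DMEM; HEp-2 in RPMI; 10% FBS) at 60–70% confluence were incubated 6 h with 3·10^-6 M photosensitizer (DMSO stock diluted in medium with 1% FBS, final DMSO <0.5%). Medium was replaced and cells were given 0.25 J/cm² UVA (300–400 nm). 24 h later, cells were stained live with 50 µg/ml AO plus 50 µg/ml EtBr in PBS. Within 15 min, 200 cells per condition were scored as living, rounded, apoptotic or necrotic.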

[20] = tested on: HaCaT; test: Induction of apoptotic morphological changes in human HaCaT cells at LD50 after 24 hrs by Hoechst 33258 staining-based fluorescence microscopy in presence of UVA light; assay type: cell-based
[21] = tested on: HeLa; test: Induction of necrotic morphological changes in human HeLa cells at LD50 after 24 hrs by Hoechst 33258 staining-based fluorescence microscopy in presence of UVA light; assay type: functional, cell-based
[22] = tested on: HEp-2; test: Induction of microtubule disruption in human Hep2 cells assessed as appearance of extrapoles at LD50 after 24 hrs by immunofluorescence assay in presence of UVA light; assay type: cell-based
[23] = tested on: HaCaT; test: Induction of morphological changes in human HaCaT cells assessed as nuclear retraction at LD50 after 24 hrs by Hoechst 33258 staining-based fluorescence microscopy in presence of UVA light; assay type: cell-based
[24] = tested on: HaCaT; test: Induction of cell morphological changes in human HaCaT cells assessed as cytoplasmic retraction at 3 to 5 uM after 24 hrs by Hoechst 33258 staining-based phase contrast microscopy in presence of UVA light
[25] = tested on: HeLa; test: Phototoxicity against human HeLa cells assessed as appearance of rounded cells at LD50 after 24 hrs by acridine orange/ethidium bromide staining-based assay in presence of 0.25 to 0.5 J/cm'2 UVA light; assay type: functional, cell-based; how it was run: as §3
[26] = tested on: HEp-2; test: Induction of cell morphological changes in human Hep2 cells assessed as deep deformation of cell membrane at LD90 after 24 hrs by Hoechst 33258 staining-based phase contrast microscopy in presence of 1 to 2 J/Cm'2 UVA light; assay type: functional

Compound | viability at 6 h, 10 µM [1] [%] | mortality [2] [%] | mortality [3] [%] | viability at 6 h, 10 µM [4] [%] | Drug uptake [5] | Activity [6] | Activity [7] | Activity [8] | Activity [9] | Activity [10] | Activity [11] | Activity [12] | viability at 6 h, 3 µM [13] [%] | CC50 at 24 h [14] [µM] | mortality [15] [%] | Activity [16] | Activity [17] | Activity [18] | Activity [19] | Activity [20] | also measured
COc1cc(C#Cc2ccc(C#Cc3cc(OC)c(C#CCO[C@@H]4O[C@H](CO)[C@@H](O)[C@H](O)[C@H]4O)cc3OC)c(N(C)C)c2)c(OC)cc1C#CCO[C@@H]1O[C@H](CO)[C@@H](O)[C@H](O)[C@H]1O | 71.5 | >50 | >50 | 85.6 | Active | Active | Active | Active | Active | Toxic | Active | Toxic | 92.4 | 3 | > 50 | Active | Active | Active | Active | Toxic | Activity [21]: Active; Activity [22]: Active; Activity [23]: Toxic; Activity [24]: Toxic; Activity [25]: Active; Activity [26]: Active
COc1cc(C#Cc2ccc(C#CCO[C@@H]3O[C@H](CO)[C@@H](O)[C@H](O)[C@H]3O)cc2N(C)C)c(OC)cc1C#Cc1ccc(C#CCO[C@@H]2O[C@H](CO)[C@@H](O)[C@H](O)[C@H]2O)cc1N(C)C | 70.2 | >50 | >50 | 80.1 | Active | Active | Active | Active | Active | Toxic | Active | Toxic | 91.5 | 3 | > 50 | Active | Active | Active | Active | Toxic | Activity [21]: Active; Activity [22]: Active; Activity [23]: Toxic; Activity [24]: Toxic; Activity [25]: Active; Activity [26]: Active
